Source: PMC8808266 (Photochemistry and photobiology, 2021)

Assays:
Format in all cases: cell-based, human
OVCAR-4 cells = experiment: Fluorescence cell microscopy, probe uptake; conditions: 1 μM probe, 30 min, 37 °C, compared to control probes
How it was run: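 OVCAR-4 cells were maintained in RPMI-1640 with 10% FBS, 1% L-glutamine and 0.1 mM NEAA (37 °C, 5% CO2), grown to 70% confluency in chambered slides, then given 1 μM probe in medium for 30 min at 37 °C. After 3 PBS washes, they were fixed in cold 4% PFA (20 min, RT), Hoechst-stained (3 μM, 10 min) and imaged by epifluorescence. Mean intensity: 200-pixel rolling-ball subtraction, auto-threshold, average ± SEM.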

HT-1080 cells = experiment: Fluorescence cell microscopy, probe uptake; conditions: 1 μM probe, 30 min, 37 °C, compared to control probes
How it was run: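 HT-1080 cells were kept in EMEM with 10% FBS, 0.1 mM NEAA, 1.5 g/L bicarbonate, 1 mM pyruvate and 1% pen/strep (37 °C, 5% CO2), then grown to 70% confluency. They were exposed to 1 μM probe in medium for 30 min at 37 °C, washed ×3 with PBS, fixed in cold 4% PFA, Hoechst-stained and imaged (Cy5.5 filter). Intensity: rolling-ball background subtraction, auto-threshold, average ± SEM.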

A549 cells [1] = experiment: Colocalization / co-incubation with Cy3-cRGDfK; conditions: co-incubation with 1 μM Cy3-cRGDfK, 1 μM probe, 30 min
How it was run: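 Live A549 cells at 70% confluency in chambered slides were co-incubated 30 min at 37 °C with 1 μM Cy3-cRGDfK plus 1 μM test compound in medium. They were then PBS-washed ×3, Hoechst-stained (3 μM, 10 min, RT) and imaged by epifluorescence (TxRed and Cy5.5 filters). After 10-pixel rolling-ball background subtraction, Pearson's correlation coefficient was computed and reported as average ± SEM.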

A549 cells [2] = experiment: Competitive blocking study of probe uptake; conditions: repeated many times using fixed and living cells; excess cRGDfK or Cilengitide
How it was run: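 A549 cells at 70% confluency on 8-well slides received 200 μM cRGDfK or 50 μM cilengitide 5 min before the test compound; the blocker stayed during a 30 min, 37 °C incubation with 1 μM test compound. Cells were then PBS-washed ×3, fixed in cold 4% PFA (20 min, RT), Hoechst-stained (3 μM) and imaged. Intensity came from 200-pixel rolling-ball background subtraction and auto-threshold, as average ± SEM.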

## DRGDG (bicyclic or more) [SF8(DRGDG)2]
OVCAR-4 cells
  probe uptake (mean fluorescence intensity of epifluorescence micrographs): Enhanced uptake
HT-1080 cells
  probe uptake (mean fluorescence intensity of epifluorescence micrographs): Enhanced uptake
A549 cells [1]
  cell uptake of probe in the presence of Cy3-cRGDfK: did not reduce cell uptake
A549 cells [2]
  cell uptake of probe in competition imaging experiments: not reduced
